Reference: ChEMBL document CHEMBL1287679, “Tuning hydrophobicity of highly cationic tetradecameric Gramicidin S analogues using adamantane amino acids” (Bioorg Med Chem, 2010)
Values after ≈ are worked out from the molar mass of the structure shown.

Experiments:
Staphylococcus aureus [1] = assay: Antimicrobial activity against methicillin-resistant Staphylococcus aureus ATCC 49775 by broth dilution method; assay type: functional
How it was run: (§1)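 Frozen (−70 °C) stocks grown at 35 °C on Columbia sheep-blood agar, suspended in physiological saline to OD595 0.1, diluted 100×; 2 µL inoculum into 50 µL cation-adjusted Mueller Hinton II broth in 96-well plates. Peptides dissolved in methanol (4 g/L), diluted in water, two-fold serial dilutions in broth (64–1 mg/L). Incubation at 35 °C, 24–48 h; MIC = lowest concentration inhibiting growth.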

Enterococcus faecalis = assay: Antimicrobial activity against Enterococcus faecalis ATCC 29212 by broth dilution method; assay type: functional
How it was run: (§2)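 Stored at −70 °C, grown at 35 °C on Columbia sheep-blood agar, then suspended in physiological saline to OD 0.1 AU at 595 nm and diluted 100× in saline. 2 µL inoculum was added to 50 µL cation-adjusted Mueller Hinton II broth. Peptides in methanol (4 g/L stock) were diluted in water, then two-fold in broth (64–1 mg/L). Incubation was 35 °C for 24–48 h. MIC is the lowest concentration inhibiting growth.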

[2] = Toxicity in Erythrocyte assessed as concentration required to achieve 100% hemolysis after 4 hrs; assay type: cell-based
How it was run: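 Heparinized fresh blood was centrifuged (1000g, 10 min, 10 °C). Erythrocytes were washed three times in 0.85% saline and diluted to a 1/25 packed volume. Peptides were prepared as a 1.5 mM stock in 30% DMSO/0.5 mM saline and serially two-fold diluted in triplicate rows. 1% Triton-X served as the full-lysis control. Incubation was 37 °C for 4 h, then centrifugation; supernatant was read. Value is the concentration giving 100% lysis.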

Staphylococcus aureus [3] = assay: Antimicrobial activity against methicillin-resistant Staphylococcus aureus isolate 1110301981 by broth dilution method; assay type: functional; how it was run: as §1
[4] = Therapeutic index, concentration required to achieve 100% hemolysis in erythrocyte to MIC for Staphylococcus aureus ATCC 29213; settings: erythrocytes; read-out: Ratio
How it was run: (§3)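 Therapeutic index was taken as the concentration for 100% haemolysis divided by MIC for the given strain.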

Pseudomonas aeruginosa = assay: Antimicrobial activity against Pseudomonas aeruginosa ATCC 27853 by broth dilution method; assay type: functional; how it was run: as §2
Escherichia coli = assay: Antimicrobial activity against Escherichia coli ATCC 25922 by broth dilution method; assay type: functional; how it was run: as §2
[5] = test system: Staphylococcus epidermidis; assay: Antimicrobial activity against Staphylococcus epidermidis ATCC 12228 by broth dilution method; assay type: functional; how it was run: as §2
Staphylococcus aureus [6] = assay: Antimicrobial activity against methicillin-resistant Staphylococcus aureus N133 by broth dilution method; assay type: functional; how it was run: as §1
[7] = Therapeutic index, concentration required to achieve 100% hemolysis in erythrocyte to MIC for Escherichia coli ATCC 25922; settings: erythrocytes; how it was run: as §3
Staphylococcus aureus [8] = assay: Antimicrobial activity against methicillin-resistant Staphylococcus aureus N229 by broth dilution method; assay type: functional; how it was run: as §1
Staphylococcus aureus [9] = assay: Antimicrobial activity against Staphylococcus aureus ATCC 29213 by broth dilution method; assay type: functional; how it was run: as §1
Staphylococcus aureus [10] = assay: Antimicrobial activity against methicillin-resistant Staphylococcus aureus ATCC 43300 by broth dilution method; assay type: functional; how it was run: as §1
Staphylococcus aureus [11] = assay: Antimicrobial activity against community acquired methicillin-resistant Staphylococcus aureus isolate 1110301146 by broth dilution method; assay type: functional; how it was run: as §1
Bacillus cereus = assay: Antimicrobial activity against Bacillus cereus ATCC 11778 by broth dilution method; assay type: functional; how it was run: as §2

CC(C)C[C@@H]1NC(=O)[C@H](CCCN)NC(=O)[C@H](C23CC4CC(CC(C4)C2)C3)NC(=O)[C@H](CCCN)NC(=O)[C@@H]2CCCN2C(=O)[C@@H](Cc2ccccc2)NC(=O)[C@H](CCCN)NC(=O)[C@H](CC23CC4CC(CC(C4)C2)C3)NC(=O)[C@H](CCCN)NC(=O)[C@H](C(C)C)NC(=O)[C@H](CCCN)NC(=O)[C@@H]2CCCN2C(=O)[C@@H](Cc2ccccc2)NC(=O)[C@H](CCCN)NC1=O
MIC (Staphylococcus aureus [1]): 16 µg/mL (≈ 8.98 µM)
MIC (Enterococcus faecalis): 16 µg/mL (≈ 8.98 µM)
Activity [2]: 31.3 µM
MIC (Staphylococcus aureus [3]): 16 µg/mL (≈ 8.98 µM)
selectivity ratio [4]: 3.9
MIC (Pseudomonas aeruginosa): 16 µg/mL (≈ 8.98 µM)
MIC (Escherichia coli): 16 µg/mL (≈ 8.98 µM)
MIC [5]: 4 µg/mL (≈ 2.24 µM)
MIC (Staphylococcus aureus [6]): 32 µg/mL (≈ 18 µM)
selectivity ratio [7]: 2
MIC (Staphylococcus aureus [8]): 16 µg/mL (≈ 8.98 µM)
MIC (Staphylococcus aureus [9]): 8 µg/mL (≈ 4.49 µM)
MIC (Staphylococcus aureus [10]): 16 µg/mL (≈ 8.98 µM)
MIC (Staphylococcus aureus [11]): 16 µg/mL (≈ 8.98 µM)
MIC (Bacillus cereus): 4 µg/mL (≈ 2.24 µM)

CC(C)C[C@@H]1NC(=O)[C@H](CCCN)NC(=O)[C@H](C(C)C)NC(=O)[C@H](CCCN)NC(=O)[C@@H]2CCCN2C(=O)[C@@H](Cc2ccccc2)NC(=O)[C@H](CCCN)NC(=O)[C@H](CC23CC4CC(CC(C4)C2)C3)NC(=O)[C@H](CCCN)NC(=O)[C@H](C23CC4CC(CC(C4)C2)C3)NC(=O)[C@H](CCCN)NC(=O)[C@@H]2CCCN2C(=O)[C@@H](Cc2ccccc2)NC(=O)[C@H](CCCN)NC1=O
MIC (Staphylococcus aureus [1]): 16 µg/mL (≈ 8.98 µM)
MIC (Enterococcus faecalis): 8 µg/mL (≈ 4.49 µM)
Activity [2]: 31.3 µM
MIC (Staphylococcus aureus [3]): 16 µg/mL (≈ 8.98 µM)
selectivity ratio [4]: 3.9
MIC (Pseudomonas aeruginosa): 8 µg/mL (≈ 4.49 µM)
MIC (Escherichia coli): 16 µg/mL (≈ 8.98 µM)
MIC [5]: 4 µg/mL (≈ 2.24 µM)
MIC (Staphylococcus aureus [6]): 16 µg/mL (≈ 8.98 µM)
selectivity ratio [7]: 3.9
MIC (Staphylococcus aureus [8]): 16 µg/mL (≈ 8.98 µM)
MIC (Staphylococcus aureus [9]): 8 µg/mL (≈ 4.49 µM)
MIC (Staphylococcus aureus [10]): 16 µg/mL (≈ 8.98 µM)
MIC (Staphylococcus aureus [11]): 16 µg/mL (≈ 8.98 µM)
MIC (Bacillus cereus): 1 µg/mL (≈ 0.561 µM)

CC(C)C[C@@H]1NC(=O)[C@H](CCCN)NC(=O)[C@H](C(C)C)NC(=O)[C@H](CCCN)NC(=O)[C@@H]2CCCN2C(=O)[C@@H](Cc2ccccc2)NC(=O)[C@H](CCCN)NC(=O)[C@H](CC(C)C)NC(=O)[C@H](CCCN)NC(=O)[C@H](C23CC4CC(CC(C4)C2)C3)NC(=O)[C@H](CCCN)NC(=O)[C@@H]2CCCN2C(=O)[C@@H](Cc2ccccc2)NC(=O)[C@H](CCCN)NC1=O
MIC (Staphylococcus aureus [1]): 8 µg/mL (≈ 4.73 µM)
MIC (Enterococcus faecalis): 32 µg/mL (≈ 18.9 µM)
Activity [2]: 125 µM
MIC (Staphylococcus aureus [3]): 8 µg/mL (≈ 4.73 µM)
selectivity ratio [4]: 7.8
MIC (Pseudomonas aeruginosa): 8 µg/mL (≈ 4.73 µM)
MIC (Escherichia coli): 16 µg/mL (≈ 9.47 µM)
MIC [5]: 4 µg/mL (≈ 2.37 µM)
MIC (Staphylococcus aureus [6]): 8 µg/mL (≈ 4.73 µM)
selectivity ratio [7]: 15.6
MIC (Staphylococcus aureus [8]): 8 µg/mL (≈ 4.73 µM)
MIC (Staphylococcus aureus [9]): 16 µg/mL (≈ 9.47 µM)
MIC (Staphylococcus aureus [10]): 8 µg/mL (≈ 4.73 µM)
MIC (Staphylococcus aureus [11]): 16 µg/mL (≈ 9.47 µM)
MIC (Bacillus cereus): 8 µg/mL (≈ 4.73 µM)

CC(C)[C@@H]1NC(=O)[C@H](CCCN)NC(=O)[C@@H]2CCCN2C(=O)[C@@H](Cc2ccccc2)NC(=O)[C@H](CCCN)NC(=O)[C@H](CC23CC4CC(CC(C4)C2)C3)NC(=O)[C@H](CCCN)NC(=O)[C@H](C(C)C)NC(=O)[C@H](CCCN)NC(=O)[C@@H]2CCCN2C(=O)[C@@H](Cc2ccccc2)NC(=O)[C@H](CCCN)NC(=O)[C@H](CC23CC4CC(CC(C4)C2)C3)NC(=O)[C@H](CCCN)NC1=O
MIC (Staphylococcus aureus [1]): 8 µg/mL (≈ 4.49 µM)
MIC (Enterococcus faecalis): 8 µg/mL (≈ 4.49 µM)
Activity [2]: 31.3 µM
MIC (Staphylococcus aureus [3]): 8 µg/mL (≈ 4.49 µM)
selectivity ratio [4]: 3.9
MIC (Pseudomonas aeruginosa): 8 µg/mL (≈ 4.49 µM)
MIC (Escherichia coli): 32 µg/mL (≈ 18 µM)
MIC [5]: 8 µg/mL (≈ 4.49 µM)
MIC (Staphylococcus aureus [6]): 8 µg/mL (≈ 4.49 µM)
selectivity ratio [7]: 3.9
MIC (Staphylococcus aureus [8]): 8 µg/mL (≈ 4.49 µM)
MIC (Staphylococcus aureus [9]): 8 µg/mL (≈ 4.49 µM)
MIC (Staphylococcus aureus [10]): 8 µg/mL (≈ 4.49 µM)
MIC (Staphylococcus aureus [11]): 8 µg/mL (≈ 4.49 µM)
MIC (Bacillus cereus): 8 µg/mL (≈ 4.49 µM)

CC(C)C[C@@H]1NC(=O)[C@H](CCCN)NC(=O)[C@H](C23CC4CC(CC(C4)C2)C3)NC(=O)[C@H](CCCN)NC(=O)[C@@H]2CCCN2C(=O)[C@@H](Cc2ccccc2)NC(=O)[C@H](CCCN)NC(=O)[C@H](CC23CC4CC(CC(C4)C2)C3)NC(=O)[C@H](CCCN)NC(=O)[C@H](C23CC4CC(CC(C4)C2)C3)NC(=O)[C@H](CCCN)NC(=O)[C@@H]2CCCN2C(=O)[C@@H](Cc2ccccc2)NC(=O)[C@H](CCCN)NC1=O
MIC (Staphylococcus aureus [1]): 16 µg/mL (≈ 8.54 µM)
MIC (Enterococcus faecalis): 8 µg/mL (≈ 4.27 µM)
Activity [2]: 15.6 µM
MIC (Staphylococcus aureus [3]): 8 µg/mL (≈ 4.27 µM)
selectivity ratio [4]: 1
MIC (Pseudomonas aeruginosa): 16 µg/mL (≈ 8.54 µM)
MIC (Escherichia coli): 32 µg/mL (≈ 17.1 µM)
MIC [5]: 8 µg/mL (≈ 4.27 µM)
MIC (Staphylococcus aureus [6]): 8 µg/mL (≈ 4.27 µM)
selectivity ratio [7]: 1
MIC (Staphylococcus aureus [8]): 8 µg/mL (≈ 4.27 µM)
MIC (Staphylococcus aureus [9]): 16 µg/mL (≈ 8.54 µM)
MIC (Staphylococcus aureus [10]): 16 µg/mL (≈ 8.54 µM)
MIC (Staphylococcus aureus [11]): 8 µg/mL (≈ 4.27 µM)
MIC (Bacillus cereus): 4 µg/mL (≈ 2.13 µM)
